ChEMBL document CHEMBL1157869, “Discovering some novel tetrahydroquinoline derivatives bearing the biologically active sulfonamide moiety as a new class of antitumor agents” (Eur J Med Chem, 2010)
Values after ≈ are worked out from the molar mass of the structure shown.

How the values were obtained:
[1] = Antitumor activity against mouse EAC cells assessed as non viable cells at 100 ug/mL after 2 hrs by trypan blue exclusion test; assay type: functional, Ehrlich
Procedure, shortened: (§1)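 Cells came from the ascitic fluid of preinoculated female Swiss albino mice and were suspended in medium with glutamine, fetal calf serum and antibiotics. Compound from DMSO dilutions was added as 0.1 mL, equal to the stated µg level, to medium plus 0.1 mL cell suspension (2 × 10^6). After 2 h at 37 °C, the percentage of non-viable cells was counted by trypan blue exclusion.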

[2] = Antitumor activity against mouse EAC cells assessed as non viable cells after 2 hrs by trypan blue exclusion test; assay type: functional, cell-based; conditions: Ehrlich
Procedure, shortened: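 EAC cells were aspirated from the ascitic fluid of preinoculated female Swiss albino mice and suspended in medium containing glutamine, fetal calf serum, streptomycin and penicillin. Tubes received compound from DMSO dilutions (0.1 mL, corresponding to 100, 50, 25 or 10 µg) plus 0.1 mL cells and were held at 37 °C for 2 h. Non-viable cells were counted by trypan blue exclusion, and IC50 was read from the survival-versus-concentration curve.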

[3] = Antitumor activity against mouse EAC cells assessed as non viable cells at 25 ug/mL after 2 hrs by trypan blue exclusion test; assay type: functional, Ehrlich; procedure, shortened: as §1
[4] = Antitumor activity against mouse EAC cells assessed as non viable cells at 50 ug/mL after 2 hrs by trypan blue exclusion test; assay type: functional, Ehrlich; procedure, shortened: as §1
[5] = Antitumor activity against mouse EAC cells assessed as non viable cells at 10 ug/mL after 2 hrs by trypan blue exclusion test; assay type: functional, Ehrlich; procedure, shortened: as §1

SMILES | Activity [1] | IC50 [2] | Activity [3] | Activity [4] | Activity [5]
N#CC1=C(N)N(c2ccc(S(N)(=O)=O)cc2)C2=C(C(=O)CCC2)C1/C=C/c1ccccc1 (stereo not given) | 45% | > 100 µg/mL | 10% | 40% | 2%
Cc1ccc(C2C(C#N)=C(N)N(c3ccc(S(N)(=O)=O)cc3)C3=C2C(=O)CCC3)cc1 (stereo not given) | 100% | 50 µg/mL (≈ 115 µM) | 30% | 50% | 30%
N#CC1=C(N)N(c2ccc(S(N)(=O)=O)cc2)C2=C(C(=O)CCC2)C1c1ccc(O)cc1 (stereo not given) | 100% | 3 µg/mL (≈ 6.87 µM) | 95% | 100% | 90%
COc1ccccc1C1C(C#N)=C(N)N(c2ccc(S(N)(=O)=O)cc2)C2=C1C(=O)CCC2 (stereo not given) | 0% | > 100 µg/mL | 0% | 0% | 0%
N#CC1=C(N)N(c2ccc(S(N)(=O)=O)cc2)C2=C(C(=O)CCC2)C1c1ccccc1 (stereo not given) | 40% | > 100 µg/mL | 30% | 40% | 10%
Cc1ccc(C2C(C#N)=C(N)N(c3ccc(S(N)(=O)=O)cc3)C3=C2C(=O)CCC3)o1 (stereo not given) | 45% | > 100 µg/mL | 10% | 40% | 2%
N#CC1=C(N)N(c2ccc(S(N)(=O)=O)cc2)C2=C(C(=O)CCC2)C1c1cccs1 (stereo not given) | 100% | 5 µg/mL (≈ 11.7 µM) | 80% | 88% | 70%
COc1ccc(C2C(C#N)=C(N)N(c3ccc(S(N)(=O)=O)cc3)C3=C2C(=O)CCC3)c2ccccc12 (stereo not given) | 90% | 70 µg/mL (≈ 140 µM) | 10% | 30% | 10%
N#CC1=C(N)N(c2ccc(S(N)(=O)=O)cc2)C2=C(C(=O)CCC2)C1c1ccco1 (stereo not given) | 10% | > 100 µg/mL | 0% | 5% | 0%
COc1ccc(C2C(C#N)=C(N)N(c3ccc(S(N)(=O)=O)cc3)C3=C2C(=O)CCC3)cc1 (stereo not given) | 100% | 25 µg/mL (≈ 55.5 µM) | 50% | 90% | 30%
N#CC1=C(N)N(c2ccc(S(N)(=O)=O)cc2)C2=C(C(=O)CCC2)C1c1ccc([N+](=O)[O-])cc1 (stereo not given) | 100% | 2.5 µg/mL (≈ 5.37 µM) | 80% | 95% | 85%
COc1cc(OC)c(C2C(C#N)=C(N)N(c3ccc(S(N)(=O)=O)cc3)C3=C2C(=O)CCC3)cc1OC (stereo not given) | 100% | 12 µg/mL (≈ 23.5 µM) | 72% | 100% | 40%
CCOc1cc(C2C(C#N)=C(N)N(c3ccc(S(N)(=O)=O)cc3)C3=C2C(=O)CCC3)ccc1OC (stereo not given) | 100% | 10 µg/mL (≈ 20.2 µM) | 60% | 70% | 50%
COc1cc(C2C(C#N)=C(N)N(c3ccc(S(N)(=O)=O)cc3)C3=C2C(=O)CCC3)ccc1O (stereo not given) | 100% | 25 µg/mL (≈ 53.6 µM) | 50% | 90% | 0%
N#CC1=C(N)N(c2ccc(S(N)(=O)=O)cc2)C2=C(C(=O)CCC2)C1c1cccc([N+](=O)[O-])c1 (stereo not given) | 71% | 25 µg/mL (≈ 53.7 µM) | 50% | 73% | 42%
N#CC1=C(N)N(c2ccc(S(N)(=O)=O)cc2)C2=C(C(=O)CCC2)C1c1c(O)ccc2ccccc12 (stereo not given) | 15% | > 100 µg/mL | 0% | 5% | 0%
COc1ccc2ccccc2c1C1C(C#N)=C(N)N(c2ccc(S(N)(=O)=O)cc2)C2=C1C(=O)CCC2 (stereo not given) | 80% | 12.5 µg/mL (≈ 25 µM) | 62% | 70% | 40%
N#CC1=C(N)N(c2ccc(S(N)(=O)=O)cc2)C2=C(C(=O)CCC2)C1c1ccc(Cl)cc1Cl (stereo not given) | 95% | 25 µg/mL (≈ 51.1 µM) | 50% | 65% | 40%
COc1cccc2c1C(=O)c1c(O)c3c(c(O)c1C2=O)C[C@@](O)(C(=O)CO)C[C@@H]3O[C@H]1C[C@H](N)[C@H](O)[C@H](C)O1 [DOXORUBICIN] | 100% | 37.5 µg/mL (≈ 69 µM) | 39% | 60% | 20%
